GPR7 antagonist: GPR7 receptor antagonists, primary screen, cell-based, fluorescence, single concentration; GPR7-expressing cells, fluorescence antagonist assay; inhibition, % at 4.4 µM; 290,000 compounds, 1.1% hits; AID 1861, 2009; in the data active = inhibition above about 16%, passing the limit was not always enough;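 also: cells stimulated with the agonist NPW; 0% = agonist with vehicle and 100% = vehicle without agonist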
Target sequence (P48145 whole entry, looked up): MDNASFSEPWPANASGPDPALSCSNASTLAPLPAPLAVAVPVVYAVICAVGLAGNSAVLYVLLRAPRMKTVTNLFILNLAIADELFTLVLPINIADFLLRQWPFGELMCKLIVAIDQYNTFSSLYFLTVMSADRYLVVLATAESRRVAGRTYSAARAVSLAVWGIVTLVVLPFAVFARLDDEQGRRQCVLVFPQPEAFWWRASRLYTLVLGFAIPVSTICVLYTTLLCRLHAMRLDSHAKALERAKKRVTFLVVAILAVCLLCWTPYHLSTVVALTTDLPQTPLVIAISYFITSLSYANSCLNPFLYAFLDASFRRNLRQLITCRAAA
OX1R antag-1: OX1R (HCRTR1) antagonists, primary screen, fluorescence, CHO/OX1R cells, Fluo-8 calcium, orexin A; Fluo-8 calcium fluorescence; inhibition, % at 5 µM; 330,000 compounds, 0.43% hits;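 active = inhibition above its plate's threshold, mean inhibition of all tested compounds on the plate plus 3 SD, cut at about 37% in these data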;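 also: 0% = orexin A challenge wells and 100% = SB-334867-A antagonist wells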
GalR3 antag: GalR3 antagonists in HEK293 cells, primary screen, cell-based, fluorescence readout; 360,000 compounds, 0.44% hits; AID 651719, 2012; HEK293 GalR3-CNG cAMP membrane potential fluorescence; galR3 body fused to GalR1 C-terminus; Galanin receptor type 3 (Homo sapiens), O60755; inhibition, % at 3 µM;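 active = inhibition above the screen-wide average plus 3 SD, cut at about 13% in these data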;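 also: forskolin and galanin both at EC90 stimulate the cells; cAMP rise reported by CNG channel membrane potential dye signal; 0% = forskolin plus galanin with DMSO and 100% = forskolin alone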
OX1R antag-2: antagonists of human orexin 1 receptor (OX1R); inhibition, % at 6.6 µM; AID 485270, 2010; 330,000 compounds, 1.8% hits; OX1R-expressing cells, FRET antagonist read-out; Orexin/Hypocretin receptor type 1 (Homo sapiens), O43613; in the data active = inhibition mostly above about 38%, no sharp cut-off; inactive = mostly below about 40%;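 also: 0% = agonist challenge alone and 100% = reference antagonist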
CHO parental Ca: ATP-evoked calcium signal inhibitors, parental CHO, primary screen, counter-screen for OX1R antagonist project, cell-based, fluorescence, Fluo-8 calcium dye; parental CHO-K1, ATP-induced calcium, Fluo-8 fluorescence; inhibition, % at 5.6 µM; 330,000 compounds, 0.63% hits;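 active = inhibition above that plate's mean sample inhibition plus 3 SD, cut at about 26% in these data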;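 also: 0% = ATP-challenged DMSO wells and 100% = DMSO wells without ATP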
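Assay system: untransfected parental CHO cell line. Also added: ATP agonist challenge. Dosing: one dose, 5.6 µM nominal. Measured by: Fluo-8 fluorescence. Read-out: % inhibition. Benchmarks: ATP wells versus no-ATP DMSO wells. Repeats: no replicates.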
GalR3 antag conf: GalR3 antagonist hit confirmation, cell-based, fluorescence, triplicate | shares compounds with GalR3 antag | HEK293 GalR3 CNG cAMP biosensor, membrane potential fluorescence; galR3 fused to GalR1 carboxy tail; challenged with forskolin and galanin at EC90 | inhibition, % at 3 µM | 1,600 compounds, 59% hits | AID 652245, 2013;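 active = inhibition above the primary screen's cutoff, the mean inhibition of all screened compounds plus 3 SD, cut at about 13% in these data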;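 also: 0% = forskolin plus galanin and 100% = forskolin alone with DMSO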
CNG parental: nonspecific cAMP agonists in parental HEK-CNG cells, counter-screen for GalR3 antagonist project, cell-based, fluorescence, high throughput; activation, % at 3 µM; shares compounds with GalR3 antag; AID 652268, 2013; HEK293-CNG parental cells, cAMP membrane potential fluorescence; normalised: DMSO wells 0%, forskolin wells 100%; 1,600 compounds, 10% hits; in the data active = activation above about 1.3%
The depositor's hits bear a star. An excerpt weighted towards active compounds, which were near 3.1% of everything screened.

How did COc1cc2c(cc1OC)[C@@H]1C(=O)c3ccc4c(c3O[C@@H]1CO2)C[C@H](C(C)C)O4 do in these assays?
GPR7 antagonist: 21*; OX1R antag-1: 12; GalR3 antag: 98*; OX1R antag-2: 57; CHO parental Ca: 60*; GalR3 antag conf: 116*; CNG parental: 0

How did COc1cc2c(cc1OC)C1C(=O)c3ccc4c(c3OC1CO2)CC(C(C)C)O4 (stereo not given) do in these assays?
GalR3 antag: 96*; GalR3 antag conf: 108*; CNG parental: 0

How did O=C(NCCN1CCC2(CC1)C(=O)NCN2c1ccccc1)c1ccc(OC(F)(F)F)cc1 do in these assays?
GalR3 antag: -3

How did CC[n+]1c(/C=C/C=C/c2ccc(N(C)C)cc2)sc2ccccc21 do in these assays?
GPR7 antagonist: 4; OX1R antag-1: 42; GalR3 antag: 19*; OX1R antag-2: 75*; CHO parental Ca: 33*; GalR3 antag conf: 74*; CNG parental: 3.5*

How did CC(=O)OCC[N+](C)(C)C do in these assays?
GPR7 antagonist: 8; OX1R antag-1: 0; GalR3 antag: 44*; OX1R antag-2: -1; CHO parental Ca: 3; GalR3 antag conf: 70*; CNG parental: 1

Results for COc1cc(C=C2C(=O)NC(=O)NC2=O)ccc1OCc1ccc([N+](=O)[O-])cc1 ?
GPR7 antagonist: -1; GalR3 antag: -4

How did N#CC(C#N)=NNc1ccc(-n2ccc(C(F)(F)F)n2)cc1 do in these assays?
GPR7 antagonist: 26*; OX1R antag-1: 53*; GalR3 antag: 74*; OX1R antag-2: 61*; CHO parental Ca: 50*; GalR3 antag conf: 80*; CNG parental: 1

Results for CN(C)C(=O)Oc1ccc([N+](=O)[O-])cc1 ?
GPR7 antagonist: -6; OX1R antag-1: -9; GalR3 antag: -4; OX1R antag-2: 15; CHO parental Ca: 2

What do the screens show for `O=C1CC[C@@]2(O)[C@H]3Cc4ccc(O)c5c4[C@@]2(CCN3CC2CC2)C1O5` (stereo not given in full)?
GalR3 antag: 3

Results for CC(C)C(CN1CCC(C)(c2cccc(O)c2)[C@@H](C)C1)NC(=O)C1Cc2ccc(O)cc2CN1 (stereo not given in full) ?
GalR3 antag: 0

What do the screens show for `O=C(O)COc1ccc(Cl)cc1Cl`?
OX1R antag-1: -5; GalR3 antag: -5; OX1R antag-2: 13; CHO parental Ca: -3

What do the screens show for `CCOC(=O)CNC(=O)N1Cc2cc(Br)ccc2-n2nncc2C1`?
GalR3 antag: -7

How did CC(=O)c1cn(Cc2ccccc2C#N)c2ccccc12 do in these assays?
GPR7 antagonist: 14; OX1R antag-1: 19; GalR3 antag: 90*; OX1R antag-2: 41; CHO parental Ca: 29; GalR3 antag conf: 103*; CNG parental: 1

How did COc1ccc(-n2c(O)c(C=NCc3ccc4c(c3)OCO4)c(=O)[nH]c2=O)cc1 do in these assays?
GPR7 antagonist: -10; OX1R antag-1: -12; GalR3 antag: 14*; OX1R antag-2: 2; CHO parental Ca: -21; GalR3 antag conf: 0; CNG parental: 0

What do the screens show for `COc1ccc2nc(-c3ccc(CN4CCC(n5nnc6ccccc65)CC4)cc3)c(-c3ccccc3)nc2c1`?
GalR3 antag: -8

Compound activity as filed in PubChem.
